Measured values reported in ChEMBL document CHEMBL1153995, “Synthesis and biological evaluation of new enantiomerically pure azole derivatives as inhibitors of Mycobacterium tuberculosis” (2009).
Values after ≈ are worked out from the molar mass of the structure shown.

Each compound was assayed on Mycobacterium tuberculosis (assay: Antimycobacterial activity against Mycobacterium tuberculosis H37Rv ATCC 27294 after 21 to 28 days by two fold agar dilution method).
Assay type: functional
In short: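 Stock kept on Löwenstein-Jensen slants. Twofold agar dilution in Middlebrook 7H11 agar with 10% OADC, compounds at 0.0312–64 µg/mL. Inoculum grown in Middlebrook 7H9 with 10% ADC, suspension at 1.5 × 10⁵ cfu/mL, final 1.5 × 10³ per well. Incubated 21–28 days. MIC read as lowest concentration completely inhibiting visible growth.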
`Brc1ccc([C@@H](c2cn(-c3ccccc3)nn2)n2ccnc2)cc1` gave an MIC of 32 µg/mL (≈ 84.2 µM).
Compound `Clc1ccc(Cn2cc([C@H](c3ccc(Cl)cc3)n3ccnc3)nn2)cc1` has an MIC of 32 µg/mL (≈ 83.3 µM).
With `Clc1ccc(COC(Cn2ccnc2)c2ccc(Cl)cc2Cl)cc1` (stereo not drawn) [ECONAZOLE] the MIC was 12.5 µg/mL (≈ 32.7 µM).
For `Brc1ccc([C@@H](c2cn(Cc3ccccc3)nn2)n2ccnc2)cc1`, the MIC was 32 µg/mL (≈ 81.2 µM).
`Clc1ccccc1C(c1ccccc1)(c1ccccc1)n1ccnc1` [CLOTRIMAZOLE] showed an MIC of 20.4 µg/mL (≈ 59.2 µM).
With `NNC(=O)c1ccncc1` [ISONIAZID] the MIC was 0.2 µg/mL (≈ 1.46 µM).
For `Fc1ccc([C@H](c2cn(Cc3ccccc3)nn2)n2ccnc2)cc1`, the MIC was 64 µg/mL (≈ 192 µM).
With `Fc1ccc([C@H](c2cn(-c3ccccc3)nn2)n2ccnc2)cc1` the MIC was 32 µg/mL (≈ 100 µM).
Work on `Fc1ccc([C@@H](c2cn(Cc3ccccc3)nn2)n2ccnc2)cc1` yielded an MIC of 64 µg/mL (≈ 192 µM).
`Brc1ccc([C@H](c2cn(-c3ccccc3)nn2)n2ccnc2)cc1` showed an MIC of 32 µg/mL (≈ 84.2 µM).
In the case of `Fc1ccc([C@@H](c2cn(-c3ccccc3)nn2)n2ccnc2)cc1`, the MIC was 32 µg/mL (≈ 100 µM).
With `Brc1ccc([C@H](c2cn(Cc3ccccc3)nn2)n2ccnc2)cc1` the MIC was 16 µg/mL (≈ 40.6 µM).
In the case of `Clc1ccc(Cn2cc([C@@H](c3ccc(Cl)cc3)n3ccnc3)nn2)cc1`, the MIC was 32 µg/mL (≈ 83.3 µM).
